Measured values from ChEMBL document CHEMBL5370602, “Structure-Based Design of a Lead Compound Derived from Natural Schweinfurthins with Antitumor Properties That Target Oxysterol-Binding Protein” (J Med Chem, 2023).

How the values were obtained:
[1] = Toxicity in immunodeficient nude mouse model xenografted with high alert medicated patient derived human GBM1 cells assessed as body weight change at 42 mg/kg,po QD for 5 days; type: organism-based; conditions: in vivo, 120 h, time 5 day
How it was run: (§1)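 Female athymic nude mice bearing subcutaneous GBM1-HAM PDX fragments (20 mm³); treatment began day 11 post-implant at tumour volumes 75-196 mm³, 10 per group. Compound i.p. daily in cyclodextrin vehicle (17 days alone, 27 days in combination); temozolomide 42 mg/kg p.o. daily for 5 days in PBS/glucose/Tween 80. Calliper volumes three times weekly; body weight and clinical signs monitored.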

[2] = Toxicity in immunodeficient nude mouse model xenografted with high alert medicated patient derived human GBM1 cells assessed as clinical symptoms at 42 mg/kg,po QD for 5 days; type: organism-based; conditions: in vivo, 120 h, time 5 day; how it was run: as §1
[3] = Antitumor activity in high alert medicated patient derived human GBM1 cells xenografted in immunodeficient nude mouse model assessed as T/C ratio at 42 mg/kg,po QD for 5 days and measured from 9 to 11 days; conditions: time 5 day
[4] = Antitumor activity in high alert medicated patient derived human GBM1 cells xenografted in immunodeficient nude mouse model assessed as tumor growth inhibition at 42 mg/kg,po QD for 5 days and measured from 9 to 11 days; conditions: GBM1, 120 h
[5] = Antitumor activity in high alert medicated patient derived human GBM1 cells xenografted in immunodeficient nude mouse model assessed as change in tumor volume at 42 mg/kg,po QD for 5 days and measured after 11 days relative to control; conditions: time 5 day

In the case of `Cn1nnc2c(C(N)=O)ncn2c1=O` [TEMOZOLOMIDE], the Activity [1] is reported as “Non-Toxic”, the Activity [2] is reported as “Non-Toxic” and the T/C [3] is reported as 62.43%. It also gave a TGDI at 42 mg/kg [4] of 1.34% and an Activity [5] of 546.69%.
